Assay results gathered from unrelated publications.
Protocols differ between the studies behind these lines.
Target: Serine/threonine-protein kinase Sgk3 (SGK3, Homo sapiens, UniProt Q96BR1)
Sequence (Q96BR1 1-496, as in one of the studies): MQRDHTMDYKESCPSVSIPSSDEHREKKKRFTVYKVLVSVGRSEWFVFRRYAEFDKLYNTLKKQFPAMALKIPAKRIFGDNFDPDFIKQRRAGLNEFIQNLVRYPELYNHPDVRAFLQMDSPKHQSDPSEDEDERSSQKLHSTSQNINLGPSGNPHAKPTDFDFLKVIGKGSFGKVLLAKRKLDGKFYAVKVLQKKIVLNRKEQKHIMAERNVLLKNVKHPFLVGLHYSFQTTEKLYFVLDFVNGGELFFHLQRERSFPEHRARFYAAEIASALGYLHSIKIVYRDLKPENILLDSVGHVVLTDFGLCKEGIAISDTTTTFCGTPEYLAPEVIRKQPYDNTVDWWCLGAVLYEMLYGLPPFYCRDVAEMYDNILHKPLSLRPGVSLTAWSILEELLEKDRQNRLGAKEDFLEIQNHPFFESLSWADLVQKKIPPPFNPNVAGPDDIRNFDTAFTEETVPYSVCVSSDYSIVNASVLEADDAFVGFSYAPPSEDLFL

O=C(Nc1cccnn1)N1CC(C/C=C/c2cncc(Oc3ccc(C(F)(F)F)cn3)n2)C1 gave a remaining binding of 87% (cell-free assay, competition with immobilised ligand; 1 µM).
Cc1cnc(NC2CCOCC2)nc1-n1cnc(C(=O)NC(CN)c2cc(F)cc(Cl)c2)c1 (stereo not drawn) gave a remaining activity of 92% (enzyme activity, inhibitor, radiometric; 1 µM).
COc1cc2ncnc(Nc3ccc(Oc4ccccc4)cc3C)c2cc1OC gave an inhibition of 0% (enzyme activity, inhibitor; 1 µM).
With CCc1ccccc1C(=O)Nc1n[nH]c2c(C)c(F)c(C3C(C#N)=C(C)N(C)C(C)=C3C#N)cc12 the remaining binding was 91% (cell-free assay, competition with immobilised ligand; 1 µM).
CCCS(=O)(=O)Nc1ccc(F)c(C(=O)c2c[nH]c3ncc(-c4ccc(Cl)cc4)cc23)c1F has an inhibition of less than 10% (enzyme activity, inhibitor; 1 µM).
Oc1cccc(-c2nc(N3CCOCC3)c3oc4ncccc4c3n2)c1 gave a remaining signal of 95.8% (cell-free assay; 0.5 µM).
With Cc1c(NC(=O)c2cc(C(N)=O)nc3cc(F)ccc23)c(C(F)(F)F)nn1Cc1ccc(C#N)cc1 the remaining binding was 83% (cell-free assay, competition with immobilised ligand; 1 µM).
With N#CCCc1ccc2c(c1)-c1[nH]c3ccc([N+](=O)[O-])cc3c1CC(=O)N2 the remaining signal was 99.2% (cell-free assay; 0.5 µM).
For Cn1nc(C(F)(F)F)cc1-c1cnc(N2CCc3cc(S(=O)(=O)Nc4c(F)cc(Cl)cc4F)cc(N4CCCC4=O)c32)nc1, the remaining binding was 78% (cell-free assay, competition with immobilised ligand; 1 µM).
CC(C)(C)c1nc2c(s1)c1nc(N)ncc1c1ccc(NS(=O)(=O)c3c(F)cccc3F)c(F)c12 has a remaining activity of 89% (enzyme activity, inhibitor, radiometric; 1 µM).
The remaining binding of CNCc1ccccc1-c1csc([C@@H](C)Nc2nc(C)nc3cc(OC)c(OC)cc23)c1 is reported as 78% (cell-free assay, competition with immobilised ligand; 1 µM).
With Nc1ncnc2occ(-c3ccc(NC(=O)Nc4cc(C(F)(F)F)ccc4F)cc3)c12 the remaining signal was 6.6% (cell-free assay, inhibitor; 20 µM).
For CS(=O)(=O)N1CCCC(NC(=O)[C@H](CCC2CCCCC2)NC(=O)c2ccc(CNC(=O)c3cnc4ccccn34)cc2)C1 (stereo partly drawn), the remaining binding was 74% (cell-free assay, competition with immobilised ligand; 0.1 µM).
CCCCNc1ncc2c(-c3ccc(F)cc3)nn(C[C@H]3CC[C@H](N)CC3)c2n1 gave an inhibition of -2.1% (target engagement in cells, inhibitor, chemoproteomics; 20 mM).
The remaining activity of COc1cc(Cl)c(C(=O)N[C@@H](CN[C@H]2CC[C@@H](N)CC2)Cc2ccc(C#N)cc2)cc1-c1ccc(CN[C@H](C)c2ccc(C)cc2)o1 is reported as 83% (enzyme activity, inhibitor; 1 µM).
Cc1ccc(Nc2nccc(N(C)c3ccc4c(C)n(C)nc4c3)n2)cc1S(N)(=O)=O gave an inhibition of 13% (enzyme activity, inhibitor; 10 µM).
For Cc1cc(NC(=O)c2cccc(S(F)(F)(F)(F)F)c2)cc(-n2ccn3nc(-c4cccnc4)cc23)c1, the remaining binding was 72.1% (cell-free assay, competition with immobilised ligand; 1 µM).
CNc1cccc2cc(C(=O)Nc3ccc(C(=O)O)cc3)c(=O)[nH]c12 gave an inhibition of -2.1% (enzyme activity, inhibitor; 10 µM).
CC(C)(O)[C@H]1CC[C@H](Nc2ccc3ncc(-c4cccc(C(F)(F)F)c4)n3n2)CC1 has a remaining activity of 95.8% (enzyme activity, inhibitor; 1 µM).
The remaining activity of O=C(Nc1cnn(-c2csc(C(=O)NC3COC3)c2)c1)Nc1ccccc1Cl is reported as 93.8% (enzyme activity, inhibitor; 5 µM).
For CNC(=O)c1cc(Oc2ccc(NC(=O)Nc3ccc(Cl)c(C(F)(F)F)c3)cc2)ccn1, the inhibition was 14% (enzyme activity, inhibitor; 0.3 µM).
With Cc1ccc(C(=O)Nc2ccc(CN3CCN(C)CC3)c(C(F)(F)F)c2)cc1C#Cc1cnc2cccnn12 the remaining activity was 70% (enzyme activity, inhibitor; 23.5 nM).
With O=C1Nc2ccc(Cl)cc2C1=Cc1cc(Cl)c(O)c(Cl)c1 the remaining signal was 98.6% (cell-free assay; 0.5 µM).
The inhibition of CC/C(=N\NC(=O)NCc1cccc(O)c1)c1ccc(O)c(C)c1O is reported as 83.9% (enzyme activity, inhibitor; 0.1 µM).
